Laboratory results: ChEMBL document CHEMBL2331506, “Design, synthesis, antiviral and cytostatic evaluation of novel isoxazolidine nucleotide analogues with a carbamoyl linker” (Bioorg Med Chem, 2013)
Calls of active or inactive are those of the source. No rule for the calls is given here.

Assays:
[1] = tested on: MDCK; test: Cytotoxicity against dog MDCK cells assessed as alteration of cell morphology up to 100 uM by microscopic analysis; type: cell-based, Canis lupus familiaris
How it was run: (§1)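 Uninfected host-cell cultures were exposed to compound and examined by microscopy. Cytotoxicity was expressed as the minimum cytotoxic concentration (MCC) causing a microscopically detectable alteration of normal cell morphology.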

[2] = Cytotoxicity against cat CRFK cells assessed as alteration of cell morphology up to 100 uM by microscopic analysis; type: cell-based, Felis catus; how it was run: as §1
[3] = tested on: Vero; test: Cytotoxicity against african green monkey Vero cells assessed as alteration of cell morphology up to 100 uM by microscopic analysis; type: cell-based; conditions: chlorocebus sabaeus; how it was run: as §1
[4] = tested on: HeLa; test: Cytotoxicity against human HeLa cells assessed as alteration of cell morphology up to 100 uM by microscopic analysis; type: cell-based; how it was run: as §1
[5] = tested on: HEL; test: Cytotoxicity against human HEL cells assessed as alteration of cell morphology up to 100 uM by microscopic analysis; type: cell-based; how it was run: as §1
[6] = tested on: Human immunodeficiency virus 2; test: Antiviral activity against Human immunodeficiency virus 2 ROD infected in human CEM cells assessed as reduction of virus-induced giant cell formation at 250 uM after 4 to 5 days; type: functional, organism-based; conditions: CCRF-CEM
How it was run: (§2)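 CEM cells at 3 × 10^5 cells/mL were infected with HIV at 100 CCID50 per mL in the presence of compound dilutions. They were held 4–5 days at 37 °C in humidified CO2. Syncytium (giant cell) formation was scored microscopically, and EC50 was taken as the concentration inhibiting giant cell formation by 50%.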

[7] = tested on: Human immunodeficiency virus 1; test: Antiviral activity against Human immunodeficiency virus 1 3B infected in human CEM cells assessed as reduction of virus-induced giant cell formation at 250 uM after 4 to 5 days; type: functional, organism-based; conditions: CCRF-CEM; how it was run: as §2
[8] = tested on: Feline coronavirus; test: Antiviral activity against Feline coronavirus infected in cat CRFK cells assessed as reduction of virus-induced cytopathogenicity at 250 uM; type: functional, organism-based
[9] = tested on: Felid alphaherpesvirus 1; test: Antiviral activity against Feline herpes virus infected in cat CRFK cells assessed as reduction of virus-induced cytopathogenicity at 250 uM; type: functional, organism-based
[10] = tested on: Influenza B virus; test: Antiviral activity against Influenza B virus infected in dog MDCK cells assessed as reduction of virus-induced cytopathogenicity at 250 uM; type: functional, organism-based
How it was run: (§3)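 Confluent cell monolayers were infected with 100 CCID50 of virus while exposed to varying compound concentrations. Cytopathicity was scored once it was complete in untreated infected controls. EC50 was taken as the concentration that reduced virus-induced cytopathogenicity by 50%.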

[11] = tested on: Influenza A virus; test: Antiviral activity against Influenza A virus H3N2 infected in dog MDCK cells assessed as reduction of virus-induced cytopathogenicity at 250 uM; type: functional, organism-based; how it was run: as §3
[12] = tested on: Influenza A virus; test: Antiviral activity against Influenza A virus H1N1 infected in dog MDCK cells assessed as reduction of virus-induced cytopathogenicity at 250 uM; type: functional, organism-based; how it was run: as §3
[13] = tested on: Punta Toro virus; test: Antiviral activity against Punta Toro virus infected in african green monkey Vero cells assessed as reduction of virus-induced cytopathogenicity at 250 uM; type: functional, organism-based
How it was run: (§4)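 Confluent monolayers (HEL fibroblasts, Vero, or HeLa cells as listed) were infected with 100 CCID50 of virus in the presence of varying compound concentrations. Virus-induced cytopathicity or plaque formation was scored once cytopathicity was complete in untreated infected controls. EC50 was taken as the concentration reducing cytopathogenicity or plaque formation by 50%.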

[14] = tested on: Sindbis virus; test: Antiviral activity against Sindbis virus infected in african green monkey Vero cells assessed as reduction of virus-induced cytopathogenicity at 250 uM; type: functional, organism-based; how it was run: as §4
[15] = tested on: Coxsackievirus B4; test: Antiviral activity against Coxsackievirus B4 infected in african green monkey Vero cells assessed as reduction of virus-induced cytopathogenicity at 250 uM; type: functional, organism-based; how it was run: as §4
[16] = tested on: Mammalian orthoreovirus 1; test: Antiviral activity against Reovirus 1 infected in african green monkey Vero cells assessed as reduction of virus-induced cytopathogenicity at 250 uM; type: functional, organism-based; how it was run: as §4
[17] = tested on: Human respirovirus 3; test: Antiviral activity against Parainfluenza virus 3 infected in african green monkey Vero cells assessed as reduction of virus-induced cytopathogenicity at 250 uM; type: functional, organism-based; how it was run: as §4
[18] = tested on: Respiratory syncytial virus; test: Antiviral activity against Respiratory syncytial virus long infected in human HeLa cells assessed as reduction of virus-induced cytopathogenicity at 250 uM; type: functional, organism-based; how it was run: as §4
[19] = tested on: Vesicular stomatitis virus; test: Antiviral activity against Vesicular stomatitis virus infected in human HeLa cells assessed as reduction of virus-induced cytopathogenicity at 250 uM; type: functional, organism-based; how it was run: as §3
[20] = tested on: Human alphaherpesvirus 1; test: Antiviral activity against thymidine kinase-deficient, ACV-resistant Herpes simplex virus 1 KOS infected in human HEL cells assessed as reduction of virus-induced cytopathogenicity at 250 uM; type: functional, organism-based; how it was run: as §3
[21] = tested on: Vesicular stomatitis virus; test: Antiviral activity against Vesicular stomatitis virus infected in human HEL cells assessed as reduction of virus-induced cytopathogenicity at 250 uM; type: functional, organism-based; how it was run: as §3
[22] = tested on: Human alphaherpesvirus 2; test: Antiviral activity against Herpes simplex virus 2 G infected in human HEL cells assessed as reduction of virus-induced cytopathogenicity at 250 uM; type: functional, organism-based; conditions: strain G; how it was run: as §4
[23] = tested on: Human alphaherpesvirus 1; test: Antiviral activity against Herpes simplex virus 1 KOS infected in human HEL cells assessed as reduction of virus-induced cytopathogenicity at 250 uM; type: functional, organism-based; how it was run: as §4

Row | Compound | Activity [1] | Activity [2] | Activity [3] | Activity [4] | Activity [5] | inhibition [6] | inhibition [7] | inhibition [8] | inhibition [9] | inhibition [10] | inhibition [11] | inhibition [12] | inhibition [13] | inhibition [14] | inhibition [15] | inhibition [16] | inhibition [17] | inhibition [18] | inhibition [19] | inhibition [20] | other results
1 | CCOP(=O)(OCC)[C@H]1C[C@H](C(=O)Nc2ccccc2C(C)=O)ON1C (mixture of isomers) | Non-toxic | Non-toxic | Non-toxic | Non-toxic | Non-toxic | inactive | inactive | inactive | inactive | inactive | inactive | inactive | inactive | inactive | inactive | inactive | inactive | inactive | inactive | inactive | inhibition [21]: inactive; inhibition [22]: inactive; inhibition [23]: inactive
2 | CCOP(=O)(OCC)[C@@H]1C[C@H](C(=O)Nc2cccc(Br)c2)ON1C (mixture of isomers) | Non-toxic | Non-toxic | Non-toxic | Non-toxic | Non-toxic | inactive | inactive | inactive | inactive | inactive | inactive | inactive | inactive | inactive | inactive | inactive | inactive | inactive | inactive | inactive | inhibition [21]: inactive; inhibition [22]: inactive; inhibition [23]: inactive
3 | CCOP(=O)(OCC)[C@H]1C[C@H](C(=O)Nc2ccc(OC)c(OC)c2)ON1C (mixture of isomers) | Non-toxic | Non-toxic | Non-toxic | Non-toxic | Non-toxic | inactive | inactive | inactive | inactive | inactive | inactive | inactive | inactive | inactive | inactive | inactive | inactive | inactive | inactive | inactive | inhibition [21]: inactive; inhibition [22]: inactive; inhibition [23]: inactive
4 | CCOc1ccc(NC(=O)[C@H]2C[C@H](P(=O)(OCC)OCC)N(C)O2)cc1 (mixture of isomers) | Non-toxic | Non-toxic | Non-toxic | Non-toxic | Non-toxic | inactive | inactive | inactive | inactive | inactive | inactive | inactive | inactive | inactive | inactive | inactive | inactive | inactive | inactive | inactive | inhibition [21]: inactive; inhibition [22]: inactive; inhibition [23]: inactive
5 | CCOP(=O)(OCC)[C@H]1C[C@H](C(=O)Nc2cccc(OC)c2)ON1C (racemic) | Non-toxic | Non-toxic | Non-toxic | Non-toxic | Non-toxic | inactive | inactive | inactive | inactive | inactive | inactive | inactive | inactive | inactive | inactive | inactive | inactive | inactive | inactive | inactive | inhibition [21]: inactive; inhibition [22]: inactive; inhibition [23]: inactive
6 | CCOP(=O)(OCC)[C@H]1C[C@H](C(=O)Nc2cccc([N+](=O)[O-])c2)ON1C (mixture of isomers) | Non-toxic | Non-toxic | Non-toxic | Non-toxic | Non-toxic | inactive | inactive | inactive | inactive | inactive | inactive | inactive | inactive | inactive | inactive | inactive | inactive | inactive | inactive | inactive | inhibition [21]: inactive; inhibition [22]: inactive; inhibition [23]: inactive
7 | CCOP(=O)(OCC)[C@@H]1C[C@H](C(=O)Nc2cc(OC)c(OC)c(OC)c2)ON1C (racemic) | Non-toxic | Non-toxic | Non-toxic | Non-toxic | Non-toxic | inactive | inactive | inactive | inactive | inactive | inactive | inactive | inactive | inactive | inactive | inactive | inactive | inactive | inactive | inactive | inhibition [21]: inactive; inhibition [22]: inactive; inhibition [23]: inactive
8 | CCOP(=O)(OCC)[C@H]1C[C@H](C(=O)Nc2cc(OC)c(OC)cc2C(C)=O)ON1C (mixture of isomers) | Non-toxic | Non-toxic | Non-toxic | Non-toxic | Non-toxic | inactive | inactive | inactive | inactive | inactive | inactive | inactive | inactive | inactive | inactive | inactive | inactive | inactive | inactive | inactive | inhibition [21]: inactive; inhibition [22]: inactive; inhibition [23]: inactive
